Test results taken from ChEMBL document CHEMBL4152384, “Pyrtriazoles, a Novel Class of Store-Operated Calcium Entry Modulators: Discovery, Biological Profiling, and in Vivo Proof-of-Concept Efficacy in Acute Pancreatitis” (J Med Chem, 2018).
Calls of active or inactive are those of the source. The rule behind the calls is not given here.

Tests used:
[1] = target: T1, Stromal interaction molecule 1 & 2/Calcium release-activated calcium channel protein 1 (Mus musculus) (UniProt Q8BWG9+P70302+P83093); assay: (§1) Modulation of STIM1/STIM2/Orai1 in mouse BV2 cells assessed as induction of store-operated calcium entry by measuring residual activity at 10 uM preincubated for 30 mins followed by tBhQ-mediated Ca2+ depletion and Ca2+ re-addition to extracellular solution measured for 600 secs by Fluo-4 AM-based fluorometric assay relative to control; format: cell-based
[2] = target: T2, Short transient receptor potential channel 1 & 3/Stromal interaction molecule 1/Calcium release-activated calcium channel protein 1 (Homo sapiens) (UniProt Q96D31+Q13507+Q13586+P48995); assay: as §1, with “TRPC1/TRPC3/STIM1/Orai1” for “STIM1/STIM2/Orai1”, “HEK” for “mouse BV2”; format: cell-based
T2 sequence (P48995 whole entry partner): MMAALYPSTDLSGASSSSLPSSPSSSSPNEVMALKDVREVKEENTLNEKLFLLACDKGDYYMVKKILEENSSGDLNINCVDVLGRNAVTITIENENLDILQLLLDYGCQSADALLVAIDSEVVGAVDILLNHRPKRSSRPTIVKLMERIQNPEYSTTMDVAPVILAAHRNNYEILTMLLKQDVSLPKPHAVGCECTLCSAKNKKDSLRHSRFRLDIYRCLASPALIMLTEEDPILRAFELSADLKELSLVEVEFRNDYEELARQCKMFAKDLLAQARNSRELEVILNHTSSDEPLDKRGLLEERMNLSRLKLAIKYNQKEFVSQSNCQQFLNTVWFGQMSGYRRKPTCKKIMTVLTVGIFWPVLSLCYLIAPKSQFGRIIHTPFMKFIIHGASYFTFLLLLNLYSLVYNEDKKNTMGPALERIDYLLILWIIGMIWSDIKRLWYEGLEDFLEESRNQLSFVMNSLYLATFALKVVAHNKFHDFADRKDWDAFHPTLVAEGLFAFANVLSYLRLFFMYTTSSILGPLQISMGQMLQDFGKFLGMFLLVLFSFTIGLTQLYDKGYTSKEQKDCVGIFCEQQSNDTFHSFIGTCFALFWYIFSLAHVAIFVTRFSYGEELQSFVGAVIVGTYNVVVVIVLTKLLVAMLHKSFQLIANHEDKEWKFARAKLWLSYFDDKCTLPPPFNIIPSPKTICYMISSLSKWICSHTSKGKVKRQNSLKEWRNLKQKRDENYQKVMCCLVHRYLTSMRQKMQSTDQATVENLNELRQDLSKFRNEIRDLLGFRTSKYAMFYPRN
T2 sequence (Q13507 whole entry partner): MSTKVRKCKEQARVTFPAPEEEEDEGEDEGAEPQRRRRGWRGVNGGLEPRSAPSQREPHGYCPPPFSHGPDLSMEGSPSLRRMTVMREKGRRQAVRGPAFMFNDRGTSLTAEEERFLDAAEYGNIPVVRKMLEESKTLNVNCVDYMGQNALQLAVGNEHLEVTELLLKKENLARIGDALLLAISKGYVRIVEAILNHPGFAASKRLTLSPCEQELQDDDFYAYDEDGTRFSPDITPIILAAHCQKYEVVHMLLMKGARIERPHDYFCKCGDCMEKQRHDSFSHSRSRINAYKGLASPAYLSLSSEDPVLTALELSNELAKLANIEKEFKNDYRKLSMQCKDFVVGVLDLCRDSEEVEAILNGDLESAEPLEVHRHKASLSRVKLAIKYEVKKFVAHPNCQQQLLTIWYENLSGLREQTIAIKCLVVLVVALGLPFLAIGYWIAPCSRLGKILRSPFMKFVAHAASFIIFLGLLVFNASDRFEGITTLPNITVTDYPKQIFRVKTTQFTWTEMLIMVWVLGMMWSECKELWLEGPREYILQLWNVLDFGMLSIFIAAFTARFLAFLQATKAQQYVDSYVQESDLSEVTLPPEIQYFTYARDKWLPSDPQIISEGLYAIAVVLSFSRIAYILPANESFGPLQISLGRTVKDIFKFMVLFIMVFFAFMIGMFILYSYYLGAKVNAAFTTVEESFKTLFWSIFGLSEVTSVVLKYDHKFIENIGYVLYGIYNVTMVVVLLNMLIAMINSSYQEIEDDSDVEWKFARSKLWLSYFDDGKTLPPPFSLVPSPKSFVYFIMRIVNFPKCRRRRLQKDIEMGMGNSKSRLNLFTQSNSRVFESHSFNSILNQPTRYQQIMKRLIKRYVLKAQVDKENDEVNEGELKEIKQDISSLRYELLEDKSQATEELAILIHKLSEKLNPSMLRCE
T2 sequence (Q13586 23-685 partner limits assumed): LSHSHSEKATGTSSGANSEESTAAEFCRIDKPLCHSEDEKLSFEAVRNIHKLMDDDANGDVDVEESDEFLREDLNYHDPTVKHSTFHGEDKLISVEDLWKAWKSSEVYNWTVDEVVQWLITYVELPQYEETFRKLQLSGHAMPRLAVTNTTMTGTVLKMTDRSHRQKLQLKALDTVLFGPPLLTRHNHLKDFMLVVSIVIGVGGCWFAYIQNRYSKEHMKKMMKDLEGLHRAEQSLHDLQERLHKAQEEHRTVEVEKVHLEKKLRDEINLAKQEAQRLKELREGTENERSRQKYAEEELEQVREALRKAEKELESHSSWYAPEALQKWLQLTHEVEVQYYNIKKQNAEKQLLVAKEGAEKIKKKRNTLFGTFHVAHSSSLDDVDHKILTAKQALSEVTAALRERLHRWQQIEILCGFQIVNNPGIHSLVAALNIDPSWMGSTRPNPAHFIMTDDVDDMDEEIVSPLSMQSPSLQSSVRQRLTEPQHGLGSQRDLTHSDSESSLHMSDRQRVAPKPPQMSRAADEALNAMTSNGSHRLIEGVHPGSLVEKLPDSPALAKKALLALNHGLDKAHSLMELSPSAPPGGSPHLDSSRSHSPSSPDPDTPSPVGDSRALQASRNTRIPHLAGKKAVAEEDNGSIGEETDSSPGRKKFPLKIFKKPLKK
T2 sequence (Q96D31 whole entry): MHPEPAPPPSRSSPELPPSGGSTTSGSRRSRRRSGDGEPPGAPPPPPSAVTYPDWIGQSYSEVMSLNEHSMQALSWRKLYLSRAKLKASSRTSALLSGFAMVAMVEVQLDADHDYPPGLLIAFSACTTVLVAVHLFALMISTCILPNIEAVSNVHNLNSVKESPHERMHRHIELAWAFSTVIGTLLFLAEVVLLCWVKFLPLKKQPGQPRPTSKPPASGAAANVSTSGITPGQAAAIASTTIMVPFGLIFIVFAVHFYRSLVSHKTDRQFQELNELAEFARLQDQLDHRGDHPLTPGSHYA

Jurkat [3] = assay: as §1, with “Induction” for “Modulation”, “store-operated calcium entry” for “STIM1/STIM2/Orai1”, “human Jurkat” for “mouse BV2”; format: cell-based
[4] = Cytotoxicity against HEK cells assessed as cell viability at 10 uM by MTT assay relative to control; format: cell-based; details: human, read-out: Activity
In short: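 Hek cells treated 24 h with compound at 10 μM; viability determined by MTT assay.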

[5] = target: Transient receptor potential cation channel subfamily V member 1 (Homo sapiens) (UniProt Q8NER1); assay: Antagonist activity at TRPV1 (unknown origin) expressed in HEK cells assessed as inhibition of capsaicin-induced calcium increase at 10 uM by fura-2-based assay; format: cell-based
Chain of Transient receptor potential cation channel subfamily V member 1 (Homo sapiens) (Q8NER1 whole entry): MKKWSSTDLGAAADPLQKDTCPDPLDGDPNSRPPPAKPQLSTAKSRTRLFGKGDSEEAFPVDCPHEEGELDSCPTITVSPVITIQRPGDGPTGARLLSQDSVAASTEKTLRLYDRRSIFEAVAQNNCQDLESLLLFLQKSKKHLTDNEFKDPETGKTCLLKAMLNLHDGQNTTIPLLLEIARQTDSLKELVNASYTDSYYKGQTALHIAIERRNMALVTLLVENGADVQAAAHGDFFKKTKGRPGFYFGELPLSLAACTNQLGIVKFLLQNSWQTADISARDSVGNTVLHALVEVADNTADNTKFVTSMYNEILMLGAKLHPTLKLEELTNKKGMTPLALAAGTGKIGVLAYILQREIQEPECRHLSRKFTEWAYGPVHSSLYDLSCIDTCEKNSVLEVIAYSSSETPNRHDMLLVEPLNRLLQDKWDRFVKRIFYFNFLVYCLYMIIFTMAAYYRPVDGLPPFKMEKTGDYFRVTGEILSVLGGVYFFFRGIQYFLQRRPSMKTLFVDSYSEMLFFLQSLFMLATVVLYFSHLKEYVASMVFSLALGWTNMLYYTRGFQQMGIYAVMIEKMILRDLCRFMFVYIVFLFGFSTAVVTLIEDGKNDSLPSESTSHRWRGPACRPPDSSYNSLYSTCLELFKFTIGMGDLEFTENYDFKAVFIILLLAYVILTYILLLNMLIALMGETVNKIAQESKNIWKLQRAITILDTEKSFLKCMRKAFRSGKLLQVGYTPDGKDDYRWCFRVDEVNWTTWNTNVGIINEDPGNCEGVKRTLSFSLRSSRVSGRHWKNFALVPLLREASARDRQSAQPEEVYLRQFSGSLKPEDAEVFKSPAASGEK
In short: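 TRPV1-overexpressing Hek cells; calcium rise evoked by capsaicin (100 nM), test compounds at 10 μM; peak amplitude read out; mean ± SEM of 600 cells from 30 plates on four separate experimental days.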

[6] = target: Transient receptor potential cation channel subfamily M member 8 (Homo sapiens) (UniProt Q7Z2W7); assay: Antagonist activity at TRPM8 (unknown origin) expressed in HEK cells assessed as inhibition of menthol -mediated calcium increase at 10 uM by fura-2-based assay; format: cell-based
Chain of Transient receptor potential cation channel subfamily M member 8 (Homo sapiens) (Q7Z2W7 whole entry, looked up): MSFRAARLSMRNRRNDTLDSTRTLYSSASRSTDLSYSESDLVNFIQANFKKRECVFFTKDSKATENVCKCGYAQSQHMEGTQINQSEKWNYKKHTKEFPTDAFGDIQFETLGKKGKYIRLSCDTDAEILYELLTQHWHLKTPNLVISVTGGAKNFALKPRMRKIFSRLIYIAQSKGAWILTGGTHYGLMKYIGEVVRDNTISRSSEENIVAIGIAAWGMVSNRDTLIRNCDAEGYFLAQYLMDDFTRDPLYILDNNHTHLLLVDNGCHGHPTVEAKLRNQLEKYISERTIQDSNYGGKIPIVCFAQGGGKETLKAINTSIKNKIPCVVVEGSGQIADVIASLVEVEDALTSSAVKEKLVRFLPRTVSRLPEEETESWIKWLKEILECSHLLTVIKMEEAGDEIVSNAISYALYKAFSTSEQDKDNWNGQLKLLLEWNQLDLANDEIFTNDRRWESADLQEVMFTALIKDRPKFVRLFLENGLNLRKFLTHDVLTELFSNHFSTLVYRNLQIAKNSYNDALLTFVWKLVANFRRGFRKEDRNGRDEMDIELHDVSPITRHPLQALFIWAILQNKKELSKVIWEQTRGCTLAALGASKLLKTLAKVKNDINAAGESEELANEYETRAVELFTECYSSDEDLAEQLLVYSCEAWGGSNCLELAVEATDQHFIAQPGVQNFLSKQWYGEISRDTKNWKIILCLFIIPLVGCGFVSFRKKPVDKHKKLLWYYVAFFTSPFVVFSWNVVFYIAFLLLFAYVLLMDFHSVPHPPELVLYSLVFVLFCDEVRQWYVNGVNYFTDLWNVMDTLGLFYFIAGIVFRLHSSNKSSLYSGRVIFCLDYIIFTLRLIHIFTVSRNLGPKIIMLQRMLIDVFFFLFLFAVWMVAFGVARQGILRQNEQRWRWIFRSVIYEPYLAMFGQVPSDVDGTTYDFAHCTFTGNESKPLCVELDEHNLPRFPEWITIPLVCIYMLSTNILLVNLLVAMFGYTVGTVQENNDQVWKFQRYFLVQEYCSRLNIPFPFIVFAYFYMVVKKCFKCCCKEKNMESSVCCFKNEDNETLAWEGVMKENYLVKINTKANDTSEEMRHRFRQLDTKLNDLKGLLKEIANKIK
In short: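 TRPM8-overexpressing Hek cells; calcium rise evoked by menthol (100 μM), test compounds at 10 μM; peak amplitude read out; mean ± SEM of 600 cells from 30 plates on four separate experimental days.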

[7] = as §1, with “Induction” for “Modulation”, “store-operated calcium entry” for “STIM1/STIM2/Orai1”, “human Jurkat” for “mouse BV2”, “activity” for “activity at 10 uM”; format: cell-based
[8] = target: T1, Stromal interaction molecule 1 & 2/Calcium release-activated calcium channel protein 1 (Mus musculus); assay: as §1, with “100” for “10”; format: cell-based
[9] = target: T2, Short transient receptor potential channel 1 & 3/Stromal interaction molecule 1/Calcium release-activated calcium channel protein 1 (Homo sapiens); assay: as §1, with “TRPC1/TRPC3/STIM1/Orai1” for “STIM1/STIM2/Orai1”, “HEK” for “mouse BV2”, “100” for “10”; format: cell-based
[10] = Metabolic stability in CD1 mouse plasma assessed as residual compound level at 50 uM after 30 mins by LC-UV analysis; format: ADME, cell-free; details: read-out: Stability
In short: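 Compounds incubated in mouse plasma for 30 min; percentage of residual substrate determined.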

Jurkat [11] = assay: as §1, with “Induction” for “Modulation”, “store-operated calcium entry” for “STIM1/STIM2/Orai1”, “human Jurkat” for “mouse BV2”, “100” for “10”; format: cell-based

Row | Structure (SMILES) | Activity [1] | Activity [2] | Activity (Jurkat [3]) | viability at 10 µM [4] | other results
1 | CCOC(=O)c1cnn(-c2ccc(-c3cn(-c4cccc(N)c4)nn3)cc2)c1C(F)(F)F | 61.3% | 73.2% | 85.4% |  | 
2 | CCOC(=O)c1cnn(-c2ccc(-n3cc(-c4ccc(O)c(OC)c4)nn3)cc2)c1C(F)(F)F | 65% | 43.2% | 21.6% |  | 
3 | CCOC(=O)c1cnn(-c2ccc(NC(=O)c3cccc(C(=O)O)c3)cc2)c1C(F)(F)F |  | 63.5% |  | 65.9% | 
4 | CCOC(=O)c1cnn(-c2ccc(NC(=O)C(Cl)=C(Cl)Cl)cc2)c1C(F)(F)F | 40.7% | 8.9% | 6.1% | 28.6% | inhibition [5]: inactive; inhibition [6]: inactive; IC50 [7]: 300 nM; residual activity [8]: < 100%; residual activity [9]: < 100%; remaining at 0.5 h, 50 µM [10]: 20.4%; residual activity (Jurkat [11]): < 100%
5 | CCOC(=O)c1cnn(-c2ccc(-c3cn(CCCC(=O)O)nn3)cc2)c1C(F)(F)F | 69.9% | 95.5% | 80.9% |  | 
6 | CCOC(=O)c1cnn(-c2ccc(-c3cn(-c4ccc(C(=O)O)cc4)nn3)cc2)c1C(F)(F)F | 69.5% | 69.3% | 60.3% |  | 

Continued, in another order:

Row | Activity [1] | Activity [2] | Structure (SMILES) | Activity (Jurkat [3]) | viability at 10 µM [4] | other results
7 | 65.3% | 81.7% | CCOC(=O)c1cnn(-c2ccc(-n3cc(-c4cccc(N)c4)nn3)cc2)c1C(F)(F)F | 89.3% |  | 
8 |  | 6.4% | CCOC(=O)c1cnn(-c2ccc(-n3cc(-c4cccc(C(=O)NO)c4)nn3)cc2)c1C(F)(F)F |  | 67.5% | 
